For one experiment, the system named is Vibrio harveyi. Put plainly: Antimicrobial activity against Vibrio harveyi by well diffusion method. In kind it is functional, organism-based. In outline:
(§1)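 Agar well diffusion assay against the bacterial test strain; chloromycetin run alongside as positive control. Method follows a cited earlier protocol.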

The subject of the next experiment is Vibrio anguillarum. Put plainly: Antimicrobial activity against Vibrio anguillarum by well diffusion method. The class given is functional, organism-based. In outline: as §1
Another experiment relates to Vibrio alginolyticus. Nature of the experiment: Antimicrobial activity against Vibrio alginolyticus by well diffusion method. In kind it is functional. In outline:
as §1

The next experiment concerns Aeromonas hydrophila. Nature of the experiment: Antimicrobial activity against Aeromonas hydrophila by well diffusion method. The class given is functional, organism-based. A digest of the protocol: as §1
For a further experiment, the system named is Edwardsiella tarda. Nature of the experiment: Antimicrobial activity against Edwardsiella tarda by well diffusion method. In kind it is functional, organism-based. In outline:
as §1

Another experiment has as its system Vibrio parahaemolyticus. Nature of the experiment: Antimicrobial activity against Vibrio parahaemolyticus by well diffusion method. In kind it is functional, organism-based. A digest of the protocol:
as §1

The test system of the next experiment is Escherichia coli. Nature of the experiment: Antimicrobial activity against Escherichia coli by well diffusion method. In kind it is functional.
Another experiment has as its system Staphylococcus aureus. Nature of the experiment: Antimicrobial activity against Staphylococcus aureus by well diffusion method. The class given is functional.

Data on 9 compounds can be found in ChEMBL document CHEMBL3608285, “Citrifelins A and B, Citrinin Adducts with a Tetracyclic Framework from Cocultures of Marine-Derived Isolates of Penicillium citrinum and Beauveria felina” (2015).

SMILES strings stand for the structures. Converted amounts (≈) assume the structure as drawn. The source made the active and inactive calls. The calls are words filed in the database; no cut-off is given here. Numbered stars: 1 amine (or outer) side, 2 acyl side, 3 side chain; on linkers, the order of the positions; unused ones are H or OH. Square brackets hold non-standard residues; d marks the D form. Peptide text beside a SMILES is read from it. X1 = C[C@H]1CCN([*:1])[C@@H]1C(=O)[*:2]; dLac(3-vinyl) = C=CC[C@@H](O)C(=O)O; NMeF = CN[C@@H](Cc1ccccc1)C(=O)O; Hica(2S) = CC(C)C[C@H](O)C(=O)O; NMeV = CN[C@H](C(=O)O)C(C)C; NMeA = CN[C@@H](C)C(=O)O; βAla = NCCC(=O)O

Take `CC(C)C[C@@H]1OC(=O)CCNC(=O)[C@H](Cc2ccccc2)N(C)C(=O)[C@H](C(C)C)N(C)C(=O)[C@H](Cc2ccccc2)NC(=O)[C@@H]2[C@@H](C)CCN2C1=O` (cyclo(F[NMeV][NMeF][βAla][Hica(2S)][X1])): the MIC entry in the experiment on Vibrio harveyi, with Vibrio anguillarum, in the experiment on Vibrio alginolyticus, with Aeromonas hydrophila, with Edwardsiella tarda and in the experiment on Vibrio parahaemolyticus was “inactive” each time.

Take `Cc1c(O)cc2c3c1[C@H](C)[C@@H](C)O[C@@H]3C[C@H](c1ccc(O)cc1)O2`: the MIC was 8 µg/mL (≈ 24.5 µM) in the experiment on Escherichia coli, 16 µg/mL (≈ 49 µM) in the experiment with Vibrio alginolyticus and 8 µg/mL (≈ 24.5 µM) against Staphylococcus aureus. For the same compound, the MIC result with Vibrio harveyi, in the experiment with Vibrio anguillarum, in the experiment with Aeromonas hydrophila, in the experiment with Edwardsiella tarda and in the experiment with Vibrio parahaemolyticus was “inactive” each time.

Take `C=CC[C@H]1OC(=O)CCNC(=O)[C@H](C)N(C)C(=O)[C@H](C(C)C)N(C)C(=O)[C@H]([C@@H](C)CC)NC(=O)[C@@H]2[C@@H](C)CCN2C1=O` (cyclo(I[NMeV][NMeA][βAla][dLac(3-vinyl)][X1])): the MIC entry in the experiment with Vibrio harveyi, with Vibrio anguillarum, in the experiment on Vibrio alginolyticus, in the experiment on Aeromonas hydrophila, with Edwardsiella tarda and in the experiment on Vibrio parahaemolyticus was “inactive” in each case.

Consider `COc1cc([C@H]2C[C@H]3O[C@H](C)[C@@H](C)c4c(C)c(O)cc(c43)O2)ccc1O`, for which the MIC in the experiment on Escherichia coli came out at 2 µg/mL (≈ 5.61 µM); with Vibrio alginolyticus it was 16 µg/mL (≈ 44.9 µM); in the experiment with Staphylococcus aureus it was 4 µg/mL (≈ 11.2 µM). For the same compound, the MIC entry in the experiment with Vibrio harveyi, in the experiment on Vibrio anguillarum, in the experiment with Aeromonas hydrophila, with Edwardsiella tarda and with Vibrio parahaemolyticus was “inactive” each time.

For `Cc1c2c(c3oc4cc(=O)c(C)c5c-4c(c3c1O)O[C@H](C)[C@H]5C)O[C@H](C)[C@H]2C`, the MIC entry in the experiment with Vibrio harveyi, in the experiment with Vibrio anguillarum, with Vibrio alginolyticus, with Aeromonas hydrophila, in the experiment on Edwardsiella tarda and in the experiment on Vibrio parahaemolyticus was “inactive” in each case.

On to `Cc1c(O)c(C(=O)O)c(O)c2c1[C@H](C)[C@@H](C)OC2=O`, for which the MIC result in the experiment with Vibrio harveyi, with Vibrio anguillarum, with Vibrio alginolyticus, with Aeromonas hydrophila, in the experiment on Edwardsiella tarda and in the experiment with Vibrio parahaemolyticus was “inactive” each time.

Turning to `CC(C)C[C@@H]1OC(=O)CCNC(=O)[C@H](Cc2ccccc2)N(C)C(=O)[C@H](C(C)C)N(C)C(=O)[C@H](Cc2ccccc2)NC(=O)[C@@H]2CCCN2C1=O` (cyclo(F[NMeV][NMeF][βAla][Hica(2S)]P)), the MIC result with Vibrio harveyi, in the experiment with Vibrio anguillarum, with Vibrio alginolyticus, with Aeromonas hydrophila, in the experiment with Edwardsiella tarda and in the experiment with Vibrio parahaemolyticus was “inactive” in each case.

Take `Cc1c(O)cc(O)c2c1[C@H](C)[C@@H](C)OC2=O`: the MIC result in the experiment with Vibrio harveyi, with Vibrio anguillarum, in the experiment on Aeromonas hydrophila, in the experiment with Edwardsiella tarda and in the experiment on Vibrio parahaemolyticus was “inactive” each time. Moreover, the lowest concentration to inhibit growth in the experiment on Vibrio alginolyticus (MIC) was 8 µg/mL (≈ 36 µM).

On to `C=CC[C@H]1OC(=O)CCNC(=O)[C@H](C)N(C)C(=O)[C@H](C(C)C)N(C)C(=O)[C@H]([C@@H](C)CC)NC(=O)[C@@H]2CCCN2C1=O` (cyclo([dLac(3-vinyl)]PI[NMeV][NMeA][βAla])), for which the MIC entry in the experiment on Vibrio harveyi, in the experiment with Vibrio anguillarum, with Vibrio alginolyticus, in the experiment with Aeromonas hydrophila, in the experiment on Edwardsiella tarda and with Vibrio parahaemolyticus was “inactive” each time.
